The values below come from ChEMBL document CHEMBL1641579, “Synthesis and biological evaluation of 7-substituted-1-(3-bromophenylamino)isoquinoline-4-carbonitriles as inhibitors of myosin light chain kinase and epidermal growth factor receptor” (Bioorg Med Chem, 2011).

Experiment [1] addresses T1, Inhibitor of nuclear factor kappa-B kinase subunit beta (Homo sapiens) (UniProt O14920).
T1 sequence (whole entry): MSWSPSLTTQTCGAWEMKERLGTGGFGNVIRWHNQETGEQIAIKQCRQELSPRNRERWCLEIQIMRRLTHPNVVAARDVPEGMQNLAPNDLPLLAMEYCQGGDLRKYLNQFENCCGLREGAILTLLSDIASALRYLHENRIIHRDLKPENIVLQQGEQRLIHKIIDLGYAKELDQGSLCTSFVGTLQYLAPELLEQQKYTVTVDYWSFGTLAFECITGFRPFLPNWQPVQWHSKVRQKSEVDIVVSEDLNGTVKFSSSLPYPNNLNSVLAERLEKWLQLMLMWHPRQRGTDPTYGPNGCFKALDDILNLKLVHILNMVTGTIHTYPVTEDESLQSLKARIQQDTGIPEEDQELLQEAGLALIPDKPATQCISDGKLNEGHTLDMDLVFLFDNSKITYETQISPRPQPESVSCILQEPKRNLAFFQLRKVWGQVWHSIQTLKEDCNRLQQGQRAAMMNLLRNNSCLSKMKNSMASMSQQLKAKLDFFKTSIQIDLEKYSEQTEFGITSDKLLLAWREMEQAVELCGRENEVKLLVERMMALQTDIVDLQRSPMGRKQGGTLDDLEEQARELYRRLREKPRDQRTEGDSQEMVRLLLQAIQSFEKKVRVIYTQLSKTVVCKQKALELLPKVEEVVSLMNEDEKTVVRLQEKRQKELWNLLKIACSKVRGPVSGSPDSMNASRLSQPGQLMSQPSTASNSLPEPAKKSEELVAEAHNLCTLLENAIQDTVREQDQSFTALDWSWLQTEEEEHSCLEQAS
Kind of experiment: Inhibition of IKK-beta assessed as residual activity at 10 uM. The gist of the method: (§1)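 Kinase panel screen run as a radioactive activity assay at single compound concentration. Score reported as percent activity remaining relative to DMSO controls (100%).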

Experiment [2] addresses Aurora kinase B (Homo sapiens) (UniProt Q96GD4). Nature of the experiment: Inhibition of aurora B assessed as residual activity at 10 uM. The gist of the method: (§2)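 Panel screen by radioactive kinase assay at a single inhibitor concentration. Score is the percent activity remaining relative to DMSO controls (100%).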
For experiment [3], the target named is Ribosomal protein S6 kinase alpha-1 (Homo sapiens) (UniProt Q15418). Kind of experiment: Inhibition of RSK1 assessed as residual activity at 10 uM. In a few lines:
as §2

For experiment [4], the target named is MAP kinase-interacting serine/threonine-protein kinase 2 (Homo sapiens) (UniProt Q9HBH9). Nature of the experiment: Inhibition of MNK2 assessed as residual activity at 10 uM. The gist of the method: as §2
In experiment [5] the target is Homeodomain-interacting protein kinase 1 (Homo sapiens) (UniProt Q86Z02). Nature of the experiment: Inhibition of HIPK1 assessed as residual activity at 10 uM. In a few lines:
as §1

Experiment [6] addresses Insulin-like growth factor 1 receptor (Homo sapiens) (UniProt P08069). Nature of the experiment: Inhibition of IGF1R assessed as residual activity at 10 uM. The gist of the method: as §1
For experiment [7], the target named is Insulin receptor (Homo sapiens) (UniProt P06213). Nature of the experiment: Inhibition of IR assessed as residual activity at 10 uM. In a few lines:
as §1

Experiment [8] has as its target Ephrin type-A receptor 2 (Homo sapiens) (UniProt P29317). Nature of the experiment: Inhibition of EPHA2 assessed as residual activity at 10 uM. In a few lines:
as §1

The target in experiment [9] is T2, MAP/microtubule affinity-regulating kinase 4 (Homo sapiens) (UniProt Q96L34).
T2 sequence (whole entry): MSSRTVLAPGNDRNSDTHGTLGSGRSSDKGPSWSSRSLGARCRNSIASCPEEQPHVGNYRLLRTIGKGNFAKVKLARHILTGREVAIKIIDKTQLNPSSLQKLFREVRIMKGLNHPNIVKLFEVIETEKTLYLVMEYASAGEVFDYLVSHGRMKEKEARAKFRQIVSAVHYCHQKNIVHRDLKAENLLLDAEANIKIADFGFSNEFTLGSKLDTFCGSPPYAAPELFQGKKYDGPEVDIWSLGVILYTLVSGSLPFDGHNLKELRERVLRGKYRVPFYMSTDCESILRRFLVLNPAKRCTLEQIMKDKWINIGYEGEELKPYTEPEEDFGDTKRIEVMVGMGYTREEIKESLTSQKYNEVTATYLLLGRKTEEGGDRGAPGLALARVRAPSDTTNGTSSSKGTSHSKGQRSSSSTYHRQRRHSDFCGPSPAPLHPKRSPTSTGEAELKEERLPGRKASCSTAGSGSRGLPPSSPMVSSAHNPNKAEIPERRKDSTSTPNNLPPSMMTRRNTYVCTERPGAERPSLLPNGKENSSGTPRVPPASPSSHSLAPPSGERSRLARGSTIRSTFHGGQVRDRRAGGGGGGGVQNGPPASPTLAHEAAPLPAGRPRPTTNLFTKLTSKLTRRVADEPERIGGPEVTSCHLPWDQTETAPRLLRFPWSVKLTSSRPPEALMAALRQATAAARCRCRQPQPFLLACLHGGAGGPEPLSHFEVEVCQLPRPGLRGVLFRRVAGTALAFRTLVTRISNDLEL
Nature of the experiment: Inhibition of MARK4 assessed as residual activity at 10 uM. The gist of the method: as §1

Experiment [10] addresses Serine/threonine-protein kinase 26 (Homo sapiens) (UniProt Q9P289). Nature of the experiment: Inhibition of MST4 assessed as residual activity at 10 uM. The gist of the method: as §2
In experiment [11] the target is Mitogen-activated protein kinase 1 (Homo sapiens) (UniProt P28482). Nature of the experiment: Inhibition of ERK2 assessed as residual activity at 10 uM. The gist of the method: as §1
Experiment [12] has as its target SRSF protein kinase 1 (Homo sapiens) (UniProt Q96SB4). Kind of experiment: Inhibition of SRPK1 assessed as residual activity at 10 uM. The gist of the method:
as §2

For experiment [13], the target named is MAP kinase-activated protein kinase 2 (Homo sapiens) (UniProt P49137). Nature of the experiment: Inhibition of MAPKAPK2 assessed as residual activity at 10 uM. In a few lines:
as §1

The target of experiment [14] is T3, Dual specificity tyrosine-phosphorylation-regulated kinase 3 (Homo sapiens) (UniProt O43781).
T3 sequence (whole entry): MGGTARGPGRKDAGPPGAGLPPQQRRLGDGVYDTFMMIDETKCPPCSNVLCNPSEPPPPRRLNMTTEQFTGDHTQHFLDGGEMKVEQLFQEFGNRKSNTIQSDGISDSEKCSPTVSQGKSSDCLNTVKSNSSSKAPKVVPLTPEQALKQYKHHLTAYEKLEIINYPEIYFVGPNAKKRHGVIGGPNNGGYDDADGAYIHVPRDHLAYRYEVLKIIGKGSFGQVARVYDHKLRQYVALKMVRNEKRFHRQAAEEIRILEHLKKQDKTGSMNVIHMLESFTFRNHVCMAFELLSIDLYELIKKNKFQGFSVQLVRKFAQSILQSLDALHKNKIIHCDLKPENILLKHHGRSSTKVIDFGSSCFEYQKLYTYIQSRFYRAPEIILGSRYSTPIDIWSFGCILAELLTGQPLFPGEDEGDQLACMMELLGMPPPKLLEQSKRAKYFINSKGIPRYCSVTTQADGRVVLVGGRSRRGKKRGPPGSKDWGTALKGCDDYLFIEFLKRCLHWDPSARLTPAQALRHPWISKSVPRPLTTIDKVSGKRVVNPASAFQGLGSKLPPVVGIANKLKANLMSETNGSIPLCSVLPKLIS
Nature of the experiment: Inhibition of DYRK3 assessed as residual activity at 10 uM. The gist of the method:
as §1

Experiment [15] can be described thus: Inhibition of VEGFR assessed as residual activity at 10 uM. The gist of the method: as §2

Chain of Homeodomain-interacting protein kinase 1 (Homo sapiens) (Q86Z02 whole entry, looked up): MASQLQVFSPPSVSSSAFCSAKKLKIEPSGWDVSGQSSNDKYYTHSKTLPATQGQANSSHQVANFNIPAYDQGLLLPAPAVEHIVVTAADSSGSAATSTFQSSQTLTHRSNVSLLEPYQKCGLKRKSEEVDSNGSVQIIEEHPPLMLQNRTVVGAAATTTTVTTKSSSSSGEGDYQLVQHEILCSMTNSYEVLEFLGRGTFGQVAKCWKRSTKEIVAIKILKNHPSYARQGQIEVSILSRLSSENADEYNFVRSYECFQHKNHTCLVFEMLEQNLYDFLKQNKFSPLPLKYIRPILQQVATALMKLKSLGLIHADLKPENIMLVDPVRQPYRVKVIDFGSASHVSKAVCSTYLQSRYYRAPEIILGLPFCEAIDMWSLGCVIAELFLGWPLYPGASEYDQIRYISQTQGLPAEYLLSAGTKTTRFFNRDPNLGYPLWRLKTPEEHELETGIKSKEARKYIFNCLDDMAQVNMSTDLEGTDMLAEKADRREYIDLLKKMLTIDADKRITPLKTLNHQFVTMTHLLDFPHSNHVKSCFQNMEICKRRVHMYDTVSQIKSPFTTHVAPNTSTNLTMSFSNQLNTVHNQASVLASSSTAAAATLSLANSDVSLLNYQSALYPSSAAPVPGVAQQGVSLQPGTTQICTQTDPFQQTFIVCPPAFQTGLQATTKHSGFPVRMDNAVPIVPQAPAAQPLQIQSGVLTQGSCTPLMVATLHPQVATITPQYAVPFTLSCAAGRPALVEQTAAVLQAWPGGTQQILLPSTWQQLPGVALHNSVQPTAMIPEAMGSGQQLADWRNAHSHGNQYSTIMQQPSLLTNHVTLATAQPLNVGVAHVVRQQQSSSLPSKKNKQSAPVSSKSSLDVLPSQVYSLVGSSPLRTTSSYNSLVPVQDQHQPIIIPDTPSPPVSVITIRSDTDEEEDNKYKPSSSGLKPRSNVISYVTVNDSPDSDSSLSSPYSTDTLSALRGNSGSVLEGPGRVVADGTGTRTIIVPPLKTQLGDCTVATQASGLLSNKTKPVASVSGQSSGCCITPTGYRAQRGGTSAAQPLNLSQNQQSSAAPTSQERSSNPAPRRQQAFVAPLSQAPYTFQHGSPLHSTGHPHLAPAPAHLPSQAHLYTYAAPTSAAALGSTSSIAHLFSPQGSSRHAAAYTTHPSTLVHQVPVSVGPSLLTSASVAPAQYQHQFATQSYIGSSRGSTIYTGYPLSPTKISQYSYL
Chain of Aurora kinase B (Homo sapiens) (Q96GD4 whole entry): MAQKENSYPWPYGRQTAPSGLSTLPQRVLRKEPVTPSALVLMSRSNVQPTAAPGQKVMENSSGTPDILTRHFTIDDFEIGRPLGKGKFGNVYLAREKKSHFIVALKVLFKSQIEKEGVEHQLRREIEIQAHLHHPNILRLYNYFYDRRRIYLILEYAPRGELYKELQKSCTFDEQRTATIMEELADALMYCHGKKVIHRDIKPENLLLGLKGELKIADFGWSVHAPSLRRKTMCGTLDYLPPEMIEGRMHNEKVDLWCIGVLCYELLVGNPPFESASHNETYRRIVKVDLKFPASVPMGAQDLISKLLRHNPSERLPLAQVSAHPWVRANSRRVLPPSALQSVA
Chain of Insulin-like growth factor 1 receptor (Homo sapiens) (P08069 31-736 limits assumed): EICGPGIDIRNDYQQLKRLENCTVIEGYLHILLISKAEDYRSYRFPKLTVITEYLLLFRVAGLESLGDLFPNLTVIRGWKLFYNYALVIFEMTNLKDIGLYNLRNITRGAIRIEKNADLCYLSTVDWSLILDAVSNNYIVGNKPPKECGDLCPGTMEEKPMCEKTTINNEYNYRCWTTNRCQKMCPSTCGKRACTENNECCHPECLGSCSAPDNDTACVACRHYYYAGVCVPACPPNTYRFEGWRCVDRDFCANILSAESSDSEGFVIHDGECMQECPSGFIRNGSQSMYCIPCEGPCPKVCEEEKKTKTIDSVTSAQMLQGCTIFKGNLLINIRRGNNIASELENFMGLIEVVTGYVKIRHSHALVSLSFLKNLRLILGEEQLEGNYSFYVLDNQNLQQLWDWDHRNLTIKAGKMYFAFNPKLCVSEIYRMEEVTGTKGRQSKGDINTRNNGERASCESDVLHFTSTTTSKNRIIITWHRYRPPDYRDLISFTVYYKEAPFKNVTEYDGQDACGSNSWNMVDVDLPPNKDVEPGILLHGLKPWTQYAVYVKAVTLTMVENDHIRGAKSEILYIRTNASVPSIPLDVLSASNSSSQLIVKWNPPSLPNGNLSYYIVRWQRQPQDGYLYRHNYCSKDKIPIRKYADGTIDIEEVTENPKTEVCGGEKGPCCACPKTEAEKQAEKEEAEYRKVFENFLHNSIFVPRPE
Chain of Insulin-like growth factor 1 receptor (Homo sapiens) (P08069 741-1367 limits assumed): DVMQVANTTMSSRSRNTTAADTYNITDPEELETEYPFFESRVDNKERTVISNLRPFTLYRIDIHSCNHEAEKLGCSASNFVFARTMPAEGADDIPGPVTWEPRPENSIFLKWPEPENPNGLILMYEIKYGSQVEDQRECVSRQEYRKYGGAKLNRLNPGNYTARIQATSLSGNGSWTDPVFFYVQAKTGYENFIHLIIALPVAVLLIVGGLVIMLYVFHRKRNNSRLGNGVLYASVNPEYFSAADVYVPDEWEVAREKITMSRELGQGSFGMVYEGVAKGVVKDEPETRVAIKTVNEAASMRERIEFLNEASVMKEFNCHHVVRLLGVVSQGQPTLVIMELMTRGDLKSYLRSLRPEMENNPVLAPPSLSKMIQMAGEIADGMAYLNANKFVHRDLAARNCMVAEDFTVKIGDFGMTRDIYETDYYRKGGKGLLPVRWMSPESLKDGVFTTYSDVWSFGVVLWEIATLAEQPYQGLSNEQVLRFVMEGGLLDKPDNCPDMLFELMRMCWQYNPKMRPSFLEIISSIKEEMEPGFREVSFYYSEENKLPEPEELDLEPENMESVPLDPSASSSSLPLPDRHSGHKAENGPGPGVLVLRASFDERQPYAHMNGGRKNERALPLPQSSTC
Chain of Mitogen-activated protein kinase 1 (Homo sapiens) (P28482 whole entry): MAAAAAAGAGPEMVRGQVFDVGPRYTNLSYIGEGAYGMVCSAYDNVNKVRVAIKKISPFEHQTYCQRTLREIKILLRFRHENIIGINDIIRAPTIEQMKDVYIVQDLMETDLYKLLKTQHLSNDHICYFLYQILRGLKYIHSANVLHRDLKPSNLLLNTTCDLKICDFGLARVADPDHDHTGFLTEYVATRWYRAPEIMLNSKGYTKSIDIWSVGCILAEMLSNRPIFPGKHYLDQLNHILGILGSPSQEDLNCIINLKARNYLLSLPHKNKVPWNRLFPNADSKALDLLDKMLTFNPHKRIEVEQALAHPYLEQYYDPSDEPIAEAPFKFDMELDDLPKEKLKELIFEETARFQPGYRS
Chain of MAP kinase-interacting serine/threonine-protein kinase 2 (Homo sapiens) (Q9HBH9 whole entry, looked up): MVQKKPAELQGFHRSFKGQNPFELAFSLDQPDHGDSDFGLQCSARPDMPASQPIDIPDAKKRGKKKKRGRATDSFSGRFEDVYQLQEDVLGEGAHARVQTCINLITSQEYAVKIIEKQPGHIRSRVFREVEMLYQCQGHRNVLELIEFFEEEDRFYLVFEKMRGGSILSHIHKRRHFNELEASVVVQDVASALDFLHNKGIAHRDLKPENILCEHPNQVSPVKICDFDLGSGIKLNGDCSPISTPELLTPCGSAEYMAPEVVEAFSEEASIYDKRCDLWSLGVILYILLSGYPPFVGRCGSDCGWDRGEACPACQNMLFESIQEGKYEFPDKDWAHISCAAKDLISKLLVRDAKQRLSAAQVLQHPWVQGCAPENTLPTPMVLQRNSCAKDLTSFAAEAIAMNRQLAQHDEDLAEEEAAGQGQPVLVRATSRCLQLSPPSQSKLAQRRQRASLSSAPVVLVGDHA
Chain of Serine/threonine-protein kinase 26 (Homo sapiens) (Q9P289 2-416 limits assumed): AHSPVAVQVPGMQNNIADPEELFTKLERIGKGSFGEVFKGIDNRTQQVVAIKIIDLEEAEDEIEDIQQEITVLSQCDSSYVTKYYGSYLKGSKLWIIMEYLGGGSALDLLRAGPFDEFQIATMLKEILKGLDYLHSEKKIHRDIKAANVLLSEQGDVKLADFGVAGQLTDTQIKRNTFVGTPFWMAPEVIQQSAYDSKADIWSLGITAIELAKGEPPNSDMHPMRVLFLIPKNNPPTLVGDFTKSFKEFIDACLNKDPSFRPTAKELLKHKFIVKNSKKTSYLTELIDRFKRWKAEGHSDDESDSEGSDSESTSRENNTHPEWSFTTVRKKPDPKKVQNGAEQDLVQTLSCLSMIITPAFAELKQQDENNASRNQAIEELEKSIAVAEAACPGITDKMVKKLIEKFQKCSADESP
Chain of Ribosomal protein S6 kinase alpha-1 (Homo sapiens) (Q15418 whole entry): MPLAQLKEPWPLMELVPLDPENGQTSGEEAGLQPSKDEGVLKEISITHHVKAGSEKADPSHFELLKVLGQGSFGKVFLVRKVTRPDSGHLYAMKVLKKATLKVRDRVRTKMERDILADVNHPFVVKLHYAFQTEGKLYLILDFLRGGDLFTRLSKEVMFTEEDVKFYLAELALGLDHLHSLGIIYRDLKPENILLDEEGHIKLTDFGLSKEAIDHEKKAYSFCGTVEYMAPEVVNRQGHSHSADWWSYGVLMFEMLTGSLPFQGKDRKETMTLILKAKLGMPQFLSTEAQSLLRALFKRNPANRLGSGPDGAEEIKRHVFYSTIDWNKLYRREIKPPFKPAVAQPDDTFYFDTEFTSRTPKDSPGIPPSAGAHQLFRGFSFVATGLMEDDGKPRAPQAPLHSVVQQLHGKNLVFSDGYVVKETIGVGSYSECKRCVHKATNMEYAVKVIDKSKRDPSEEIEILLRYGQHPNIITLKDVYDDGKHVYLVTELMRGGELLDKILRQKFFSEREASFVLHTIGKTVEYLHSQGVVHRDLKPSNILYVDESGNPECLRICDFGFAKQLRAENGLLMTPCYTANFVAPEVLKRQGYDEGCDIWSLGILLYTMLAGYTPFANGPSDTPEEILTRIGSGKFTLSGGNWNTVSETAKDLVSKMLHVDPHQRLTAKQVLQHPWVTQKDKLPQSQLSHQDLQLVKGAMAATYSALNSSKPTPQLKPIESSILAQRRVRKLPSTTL

On to `CN(C)C/C=C/C(=O)Nc1ccc2c(C#N)cnc(Nc3cccc(Br)c3)c2c1`, for which the Activity in experiment [1] worked out at 79%; in experiment [2], 33%; in experiment [3], 79%; in experiment [4] it was 92%; in experiment [5], 100%; in experiment [6], 73%. Also, the Activity in [7] amounted to 77%; in experiment [8], 73%; in experiment [9], 82%; in experiment [10] it was 81%; in experiment [11], 81%; in [12], 55%. The Activity in experiment [13] is 97%; in experiment [14], 75%; in experiment [15] it was 74%.

For the molecule `CN1CCN(CCC(=O)Nc2ccc3c(C#N)cnc(Nc4cccc(Br)c4)c3c2)CC1`, the Activity came out at 88% in experiment [1]; 42% in experiment [2]; 84% in [3]; 85% in experiment [4]; 83% in experiment [5]; 65% in experiment [6]. In addition, the Activity is 95% in experiment [7]; 87% in experiment [8]; 100% in [9]; 92% in experiment [10]; 95% in experiment [11]; 58% in experiment [12]. Besides, the results for the Activity in experiment [13], in experiment [14] and in experiment [15] were 100%, 81% and 88%, respectively.

For the molecule `CN(C)CCCC(=O)Nc1ccc2c(C#N)cnc(Nc3cccc(Br)c3)c2c1`, the Activity was 84% in experiment [1]; 41% in [2]; 84% in experiment [3]; 100% in experiment [4]; 95% in [5]; 59% in experiment [6]. In addition, the Activity in [7] worked out at 93%; in [8], 84%; in experiment [9], 100%; in experiment [10], 99%; in experiment [11] it was 100%; in experiment [12], 72%. Moreover, the figures for the Activity in experiment [13], in [14] and in [15] were 100%, 73% and 87%, respectively.
